The record followed here is ChEMBL document CHEMBL3046448, “Design and syntheses of novel phthalazin-1(2H)-one derivatives as acetohydroxyacid synthase inhibitors” (J Agric Food Chem, 2006).

The structures appear in SMILES notation. Where only a bound is given, the exact number is not on record here.

In one assay the test system is Setaria viridis. The assay is described as follows: Herbicidal activity against Setaria viridis (green foxtail) assessed as growth inhibition at 150 g ai/ha applied as pre-emergence treatment 24 hr after weeds seeds sowing under green house conditions measured 15 days post compound treatment. Format: functional. To be noted: read-out: GI. The gist of the method:
(§1)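 Pre-emergence spray applied 24 h after sowing weeds in pots in a greenhouse. Clay soil: pH 6.5, 1.6% organic matter, 37.3% clay, CEC 12.1 cmol/kg. Formulation: 100 g/L emulsified concentrate (DMF solvent, TW-80 emulsifier) diluted with water to 150 g ai/ha. Untreated and DMF-treated controls. Growth inhibition judged visually at 15 days: ++ >80%, + 50-80%, − <50%.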
For `CCCn1nc(C)c2cccc(Oc3nc(OC)cc(OC)n3)c2c1=O`, the inhibition of growth at 150 g/ha was less than 50%.
As to `CCc1ccc(C(=O)n2nc(C)c3cccc(Oc4nc(OC)cc(OC)n4)c3c2=O)cc1`, the inhibition of growth at 150 g/ha is less than 50%.

The subject of the next assay is Brassica juncea. As to the kind of experiment: Herbicidal activity against Brassica juncea assessed as growth inhibition at 150 g ai/ha applied as post-emergence treatment under green house conditions measured 15 days post compound treatment. The assay is classed as functional. Particulars: 360 h, read-out: GI. The gist of the method: (§2)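 Post-emergence spray on pot-grown dicot weeds at the two-leaf stage in a greenhouse. Clay soil: pH 6.5, 1.6% organic matter, 37.3% clay, CEC 12.1 cmol/kg. Formulation: 100 g/L DMF/TW-80 emulsified concentrate, water-diluted to 150 g ai/ha. Untreated and DMF solvent controls. Visual inhibition rating at 15 days: ++ >80%, + 50-80%, − <50%.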
Consider `CCCn1nc(C)c2cccc(Oc3nc(OC)cc(OC)n3)c2c1=O`, for which the inhibition of growth at 150 g/ha came to 50%.
For `CCc1ccc(C(=O)n2nc(C)c3cccc(Oc4nc(OC)cc(OC)n4)c3c2=O)cc1`, the inhibition of growth at 150 g/ha was 50%.

The test system of another assay is Brassica juncea. As to the kind of experiment: Herbicidal activity against Brassica juncea assessed as growth inhibition at 150 g ai/ha applied as pre-emergence treatment 24 hr after weeds seeds sowing under green house conditions measured 15 days post compound treatment. The assay is classed as functional. Particulars: read-out: GI. The gist of the method:
as §1
For the compound `CCCn1nc(C)c2cccc(Oc3nc(OC)cc(OC)n3)c2c1=O`, the inhibition of growth at 150 g/ha was less than 50%.
The same measure, in the same setting: next, `CCc1ccc(C(=O)n2nc(C)c3cccc(Oc4nc(OC)cc(OC)n4)c3c2=O)cc1`: less than 50%.

The subject of another assay is Echinochloa crus-galli. As to the kind of experiment: Herbicidal activity against Echinochloa crus-galli (barnyard grass) assessed as growth inhibition at 150 g ai/ha applied as pre-emergence treatment 24 hr after weeds seeds sowing under green house conditions measured 15 days post compound treatment. The assay is classed as functional. To be noted: read-out: GI. The gist of the method:
as §1
For the compound `CCCn1nc(C)c2cccc(Oc3nc(OC)cc(OC)n3)c2c1=O`, the inhibition of growth at 150 g/ha was less than 50%.
Take `CCc1ccc(C(=O)n2nc(C)c3cccc(Oc4nc(OC)cc(OC)n4)c3c2=O)cc1`: the inhibition of growth at 150 g/ha is less than 50%.

Another assay deals with Digitaria sanguinalis. The assay is described as follows: Herbicidal activity against Digitaria sanguinalis (hairy crabgrass) assessed as growth inhibition at 150 g ai/ha applied as pre-emergence treatment 24 hr after weeds seeds sowing under green house conditions measured 15 days post compound treatment. Format: functional. Particulars: read-out: GI. Put shortly: as §1
For `CCCn1nc(C)c2cccc(Oc3nc(OC)cc(OC)n3)c2c1=O`, the inhibition of growth at 150 g/ha was less than 50%.
On the same count and under the same terms, the figure for `CCc1ccc(C(=O)n2nc(C)c3cccc(Oc4nc(OC)cc(OC)n4)c3c2=O)cc1` is less than 50%.

The test system of a further assay is Chenopodium album. The assay is described as follows: Herbicidal activity against Chenopodium album assessed as growth inhibition at 150 g ai/ha applied as pre-emergence treatment 24 hr after weeds seeds sowing under green house conditions measured 15 days post compound treatment. The assay is classed as functional. Particulars: read-out: GI. Put shortly: as §1
Take `CCCn1nc(C)c2cccc(Oc3nc(OC)cc(OC)n3)c2c1=O`: the inhibition of growth at 150 g/ha is less than 50%.
`CCc1ccc(C(=O)n2nc(C)c3cccc(Oc4nc(OC)cc(OC)n4)c3c2=O)cc1`: the inhibition of growth at 150 g/ha was less than 50%.

Another assay relates to Amaranthus retroflexus. The assay is described as follows: Herbicidal activity against Amaranthus retroflexus assessed as growth inhibition at 150 g ai/ha applied as pre-emergence treatment 24 hr after weeds seeds sowing under green house conditions measured 15 days post compound treatment. The assay is classed as functional. Particulars: read-out: GI. Put shortly: as §1
As for `CCCn1nc(C)c2cccc(Oc3nc(OC)cc(OC)n3)c2c1=O`, the inhibition of growth at 150 g/ha is less than 50%.
On to `CCc1ccc(C(=O)n2nc(C)c3cccc(Oc4nc(OC)cc(OC)n4)c3c2=O)cc1`, for which the inhibition of growth at 150 g/ha was less than 50%.

The next assay addresses T1, Acetolactate synthase, chloroplastic (Arabidopsis thaliana, UniProt P17597).
T1 sequence (P17597 whole entry): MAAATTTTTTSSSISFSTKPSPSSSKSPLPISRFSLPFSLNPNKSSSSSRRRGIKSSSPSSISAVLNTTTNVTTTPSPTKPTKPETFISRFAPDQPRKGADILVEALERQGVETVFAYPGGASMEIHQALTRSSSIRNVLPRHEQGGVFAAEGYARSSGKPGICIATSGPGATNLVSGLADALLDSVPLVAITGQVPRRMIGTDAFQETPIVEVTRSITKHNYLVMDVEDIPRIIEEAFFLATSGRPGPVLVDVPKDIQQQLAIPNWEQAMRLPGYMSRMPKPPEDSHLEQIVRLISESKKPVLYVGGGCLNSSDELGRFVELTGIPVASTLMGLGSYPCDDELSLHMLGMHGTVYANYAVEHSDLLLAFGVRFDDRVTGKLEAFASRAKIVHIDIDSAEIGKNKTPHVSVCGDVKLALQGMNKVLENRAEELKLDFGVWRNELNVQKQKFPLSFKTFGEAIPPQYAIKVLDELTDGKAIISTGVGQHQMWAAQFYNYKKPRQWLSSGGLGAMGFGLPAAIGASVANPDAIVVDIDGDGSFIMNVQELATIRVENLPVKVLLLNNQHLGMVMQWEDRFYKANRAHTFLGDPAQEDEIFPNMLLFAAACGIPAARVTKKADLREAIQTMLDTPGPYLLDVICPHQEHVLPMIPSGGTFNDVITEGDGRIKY
As to the kind of experiment: Inhibition of wild type Arabidopsis thaliana acetohydroxyacid synthase.
Conditions: not given
In the case of `CCCn1nc(C)c2cccc(Oc3nc(OC)cc(OC)n3)c2c1=O`, the Ki worked out at 1660 µM.
The compound `CCc1ccc(C(=O)n2nc(C)c3cccc(Oc4nc(OC)cc(OC)n4)c3c2=O)cc1` had a Ki of 710 µM.

Another assay deals with Digitaria sanguinalis. The assay is described as follows: Herbicidal activity against Digitaria sanguinalis (hairy crabgrass) assessed as growth inhibition at 150 g ai/ha applied as post-emergence treatment under green house conditions measured 15 days post compound treatment. To be noted: 360 h, read-out: GI. Format: functional. The gist of the method:
(§3)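 Monocot weeds grown in pots in a greenhouse and sprayed post-emergence at the one-leaf stage. Clay soil: pH 6.5, 1.6% organic matter, 37.3% clay, CEC 12.1 cmol/kg. Formulation: 100 g/L emulsified concentrate (DMF, TW-80) diluted with water to 150 g ai/ha. Untreated and DMF controls included. Growth inhibition scored visually after 15 days: ++ >80%, + 50-80%, − <50%.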
In the case of `CCCn1nc(C)c2cccc(Oc3nc(OC)cc(OC)n3)c2c1=O`, the inhibition of growth at 150 g/ha was 50%.
Take `CCc1ccc(C(=O)n2nc(C)c3cccc(Oc4nc(OC)cc(OC)n4)c3c2=O)cc1`: the inhibition of growth at 150 g/ha was less than 50%.

A further assay has as its system Chenopodium album. As to the kind of experiment: Herbicidal activity against Chenopodium album assessed as growth inhibition at 150 g ai/ha applied as post-emergence treatment under green house conditions measured 15 days post compound treatment. Format: functional. To be noted: 360 h, read-out: GI. The gist of the method: as §2
On to `CCCn1nc(C)c2cccc(Oc3nc(OC)cc(OC)n3)c2c1=O`, for which the inhibition of growth at 150 g/ha worked out at 50%.
`CCc1ccc(C(=O)n2nc(C)c3cccc(Oc4nc(OC)cc(OC)n4)c3c2=O)cc1`: the inhibition of growth at 150 g/ha was determined as 50%.

A further assay relates to Echinochloa crus-galli. The assay is described as follows: Herbicidal activity against Echinochloa crus-galli (barnyard grass) assessed as growth inhibition at 150 g ai/ha applied as post-emergence treatment under green house conditions measured 15 days post compound treatment. Format: functional. Particulars: 360 h, read-out: GI. Put shortly: as §3
In the case of `CCCn1nc(C)c2cccc(Oc3nc(OC)cc(OC)n3)c2c1=O`, the inhibition of growth at 150 g/ha was found to be 50%.
Consider `CCc1ccc(C(=O)n2nc(C)c3cccc(Oc4nc(OC)cc(OC)n4)c3c2=O)cc1`, for which the inhibition of growth at 150 g/ha was found to be 50%.

For a further assay, the system named is Amaranthus retroflexus. The assay is described as follows: Herbicidal activity against Amaranthus retroflexus assessed as growth inhibition at 150 g ai/ha applied as post-emergence treatment under green house conditions measured 15 days post compound treatment. The assay is classed as functional. To be noted: 360 h, read-out: GI. Put shortly: as §2
Consider `CCCn1nc(C)c2cccc(Oc3nc(OC)cc(OC)n3)c2c1=O`, for which the inhibition of growth at 150 g/ha is greater than 80%.
On to `CCc1ccc(C(=O)n2nc(C)c3cccc(Oc4nc(OC)cc(OC)n4)c3c2=O)cc1`, for which the inhibition of growth at 150 g/ha is greater than 80%.

A further assay concerns Setaria viridis. The assay is described as follows: Herbicidal activity against Setaria viridis (green foxtail) assessed as growth inhibition at 150 g ai/ha applied as post-emergence treatment under green house conditions measured 15 days post compound treatment. Format: functional. To be noted: 360 h, read-out: GI. The gist of the method: as §3
Take `CCCn1nc(C)c2cccc(Oc3nc(OC)cc(OC)n3)c2c1=O`: the inhibition of growth at 150 g/ha amounted to 50%.
Still for that read-out and setting: the figure for `CCc1ccc(C(=O)n2nc(C)c3cccc(Oc4nc(OC)cc(OC)n4)c3c2=O)cc1` is 50%.
